# This excerpt belongs to a sample that is enriched for hits.
# HSF1 inh: HSF1 inhibition; hit rate 0.77% among 300,000; activity change, negative = inhibition, % at 7.5 µM (by protocol); NIH3T3-HGL HSE-luciferase, MG132-induced, luminescence 8 h; active compounds read low;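 active means more than half of replicate wells show activity change below -50%, luminescence cut by over half; inconclusive means some wells, but at most half, below -50%; inactive means no replicate well below -50%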;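 further: luciferase reports HSF-1 transcriptional activity via heat shock element; 0% = median of DMSO wells and -100% = zero luminescence signal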
# Hsp70 act: transcriptional activators of Hsp70. HeLa Hsp70 promoter luciferase reporter, luminescence; scaled: vehicle 0, proteasome-inhibitor control 100%. activation, % at 10 µM. hit rate 0.04% among 200,000. AID 1203;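 active means activation above the mean across all tested compounds plus 3 SD, cutoff set per campaign, cut at about 5.5% in these data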;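 further: 100% = MG132 at 30 µM as the positive control and 0% = DMSO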
# HSF-1 act: increases HSF-1 driven luciferase reporter signal; NIH3T3-HGL HSF-1 luciferase reporter, MG132, 8 h; 100% = twice DMSO control signal; activation, % at 9 µM; hit rate 1.7% among 300,000;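 active means mean replicate activation of at least 50% with a set share of replicates each reaching 50%; inconclusive means only one of those two conditions met; inactive means mean below 50% and too few replicates reaching it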;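 further: 0% = median of the neutral control wells and 100% = twice that signal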
# L major viab: Leishmania major promastigote growth inhibition; AID 1063; inhibition, % at 10 µM; Leishmania major promastigotes, resazurin fluorescence viability; hit rate 9% among 200,000; in the data active means inhibition above about 50%;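 further: promastigotes grown with compound for 44 hours at 28 °C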
# T cruzi repl: T. cruzi replication inhibition. inhibition, % (test concentration not listed). AID 1885. hit rate 1.4% among 300,000. T. cruzi beta-gal in NIH3T3, luminescence, 90 h;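 active means mean inhibition across valid replicates above about 55%, limit read from the data; inconclusive means mean below that limit but half or more replicates reach it; inactive means mean below it, under half of replicates reach it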;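 further: signal also drops with host cell toxicity which is not excluded here; 0% = plate median of DMSO wells and 100% = zero luminescence signal; higher percent means less beta-gal luminescence so fewer parasites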
#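 compound dosing = single 50 nL compound addition per well in DMSO | material = NIH/3T3 host cells with β-galactosidase reporter T. cruzi | input = 5,000 host fibroblasts per well | timing = ≥90 h infection period, 3 h prior cell attachment | read-out basis = percent inhibition of parasite-derived β-gal signal | detection = GalScreen β-gal luminescence, detergent lysis, 60 min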
# * = called active by the depositor; ? = inconclusive; nt = no result shown.
SMILES,HSF1 inh,Hsp70 act,HSF-1 act,L major viab,T cruzi repl
COc1ccc2c(C)nc(Nc3nc(C)cc(=O)[nH]3)nc2c1,nt,-0.3,nt,100.3*,nt
CCC(CC)CN1C(Nc2ccccc2)=NC[C@@H]1C,-6.3,nt,-2.1,nt,0.1
C=CC[C@]12CC=CC(=O)[C@@]1(O)O[C@H](c1ccc(OC)c(OC)c1)[C@H]2C,26.1,nt,23.1,nt,21.9
CCOC(=O)C1(Cc2cccc(OC)c2)CCCN(C(=O)CCN2CCCO2)C1 (stereo not given),21.8,nt,42.2,nt,2.0
O=C(Nc1nnc(CCN2CCCCC2)s1)c1ccccc1Cl,-1.9,-0.3,4.2,2.2,-7.4
COc1ccccc1OCc1cc(C(=O)N2CCCC(OCc3cccnc3)C2)no1 (stereo not given),38.6,nt,62.9*,nt,18.6
CCC(C)Nc1nc(-c2cccc(OC)c2O)nc2ccccc12 (stereo not given),-5.4,-0.4,9.3,58.5*,40.2
O=C(COC(=O)CCNS(=O)(=O)c1cccc(C(F)(F)F)c1)NC(=O)NC1CCCCC1,2.6,-0.1,15.4,1.2,-7.4
Cc1cc(N2CCN(C)CC2)nc2ccc(NC(=O)CCC3CCCC3)cc12,-0.3,nt,-8.6,nt,45.1
Cc1cc(C)nc(-n2nc(C)cc2NC(=O)c2cccc(S(=O)(=O)N3CCCCC3)c2)n1,nt,0.0,nt,72.2*,nt
CC(=O)Nc1ccc([C@H]2[C@H](C)CC[C@H]3C(=O)N4[C@@H](CC[C@@H](C)[C@@H]4c4ccc(NC(C)=O)cc4)C(=O)N32)cc1,-3.9,0.2,-14.9,-5.6,-8.3
Cc1cc(S(=O)(=O)NCc2ccccc2)ccc1OCC(=O)Nc1cccc([N+](=O)[O-])c1,-17.3,-0.4,-31.3,98.8*,-11.5
CCN(CC)CCOC(=O)C1(c2ccccc2)CCOCC1,0.9,0.0,28.1,73.0*,2.4
C/C(=N\Nc1cccc(C(=O)O)c1)c1ccc(Cl)s1,-1.8,0.0,0.4,13.9,-2.0
CNCCOc1ccccc1C(C)(C)C,-14.4,0.0,2.3,2.4,5.1
Cn1cnc([N+](=O)[O-])c1Oc1cccc2ccccc12,-3.2,-0.2,7.0,73.2*,-12.0
Cc1ccc(C)c(Cn2c(O)c(N=NC(=S)Nc3ccccc3F)c3ccccc32)c1,-21.8,0.0,-27.6,95.8*,67.0*
O=[N+]([O-])C(=C1SCCS1)C(=C(Cl)Cl)N1CCCCC1,-7.8,0.2,4.1,12.8,9.1
O=C(NCc1cccc(Br)c1)C1CC2Cn3c(nc4ccccc43)C2N1c1ccccc1 (stereo not given),3.5,nt,16.3,nt,40.7
Cn1cc([N+](=O)[O-])c(C(=O)N2CCCCCC2)n1,-39.0,nt,-52.1,nt,-2.3
CCN(CC)c1ccc(NC(=O)c2ccccc2Br)cc1S(=O)(=O)Nc1ccccc1OC,-2.4,-0.2,2.6,96.7*,39.1
Cc1cc(NS(=O)(=O)c2ccc(NC(=O)c3ccc([N+](=O)[O-])c(Cl)c3)cc2)no1,4.4,nt,8.3,nt,-6.7
COC(=O)[C@@H]1CC[C@H](C)[C@@H](c2ccc(C)cc2)N1C(=O)c1ccc(/C=N/O[C@@H](C)c2cn([C@H](CO)Cc3ccccc3)nn2)cc1,-34.2,-0.5,-46.9,53.4*,61.8*
COc1ccc(/C=C2/C(=O)N(c3ccccc3)N=C2C)cc1OC,-1.1,nt,-7.4,nt,-1.6
COc1cccc(N2C(C(C)=O)=NN(c3ccccc3)C2c2ccc(N3CCOCC3)cc2)c1 (stereo not given),1.8,-0.1,-10.9,18.8,76.6*
SMILES,HSF1 inh,Hsp70 act,HSF-1 act,L major viab,T cruzi repl
CCOc1ccc(C(=O)Nc2cc(S(=O)(=O)Nc3ccccc3Cl)ccc2N2CCOCC2)cc1,-1.8,-0.2,2.6,97.4*,29.7
COc1ccccc1CNC(=O)c1nn(-c2ccc(C)cc2)c(=O)c2c1c1ccccc1n2C,-8.8,0.0,4.8,5.0,20.5
Cc1cc(F)ccc1S(=O)(=O)NCC(c1cccnc1)N1CCc2ccccc21 (stereo not given),13.2,nt,10.3,nt,42.2
COc1cccc(/C=N/N2CCN(c3ccncc3S(=O)(=O)N3CCCCC3)CC2)c1,1.3,1.8,4.8,98.9*,65.7*
CCCCC(=O)Nc1sc(C(=O)N(CC)CC)c(C)c1C(=O)OC,-88.4*,-0.2,-90.5,1.9,-10.8
Cc1ccccc1CN1CCNC1=O,-1.6,-0.1,-6.8,-5.4,-4.6
COc1ccc2c(c1)CCc1c(C(=O)N3CC4(C)CC3CC(C)(C)C4)noc1-2 (stereo not given),54.7,-0.1,84.2*,30.4,6.0
COc1cc(OC)c(C2=Nc3ccc(Br)cc3C(c3ccccc3)N2CC(=O)NN)cc1OC (stereo not given),3.4,0.3,-0.9,4.3,14.9
CCCn1c2c(c(O)c(C(=O)Nc3ccc(OC)cc3)c1=O)CCCC2,8.0,0.3,38.3,19.5,61.2*
CC(C)(C)C1CCC(C(=O)OCC(=O)c2ccc[nH]2)CC1 (stereo not given),-10.1,-0.3,-4.6,56.9*,4.1
Cc1ccc(NC(=O)CSc2nc(N)c3c4c(sc3n2)CSC(C)(C)C4)cc1,26.1,-0.4,19.0,87.9*,25.1
NC(=O)c1cc2cc([N+](=O)[O-])ccc2oc1=O,-6.8,-0.3,-27.4,-2.4,-1.7
O=C(NCCc1nnc2ccc(SCC(=O)N3CCCC3)nn12)c1ccc(F)cc1,-2.4,nt,-6.5,nt,-7.3
O=C(COC(=O)Cc1ccc(Cl)cc1)Nc1ccc(OC(F)F)cc1,5.8,-0.4,6.7,-3.9,4.0
Cc1ccc(NC(=O)CCSc2ccccn2)cc1,20.0,0.2,26.2,-3.6,-1.3
O=C(NC(=S)Nc1ccc(N2CCCC2)cc1)c1ccccc1[N+](=O)[O-],7.7,-0.3,-13.7,54.1*,29.6
Cc1ccc2cc(CCNC(=O)CCCc3ccccc3)c(=O)[nH]c2c1C,-5.8,nt,-10.1,nt,2.0
COc1cc(CC(NC(C)=O)C(=O)NC2CCN(C(=O)Nc3ccc(C)cc3)CC2)cc(OC)c1 (stereo not given),-0.5,nt,4.5,nt,-13.0
O=C(NC1CCCC1)c1cc(=O)[nH]c2ccccc12,20.8,nt,42.8,nt,-9.3
Cc1ccc(/C=N/N2CCN(c3ccncc3S(=O)(=O)N3CCCCC3)CC2)cc1,-1.6,-0.2,-3.3,67.0*,14.4
CCOc1ccc(NCc2ccccc2OCc2cccc(F)c2)cc1,-2.6,-0.2,-12.6,4.8,55.1*
COC(=O)c1ccc(CN2CCN(CC(C)C)C(CCO)C2)cc1 (stereo not given),7.0,nt,28.1,nt,3.1
COc1ccc(-c2cn(-c3ccc(Br)cc3)c3[n+]2CCS3)cc1,-2.6,-0.3,-12.4,100.0*,28.6
Cc1ccc(C(=O)NCc2ccc(N3CCN(C)CC3)cc2)cc1C,-69.3*,nt,-75.1,nt,11.2
COc1ccc(OC)c(C(C(=O)NC2CCCCC2)N(C(=O)c2ccccn2)c2cccnc2)c1 (stereo not given),3.1,nt,10.6,nt,-3.0
O=C(CN1CCN(c2ccc(O)cc2)CC1)NC(c1ccccc1)c1ccccc1,-2.1,-0.3,26.5,84.3*,11.6
